# Screening data from PubChem.
# Shown are actives, neighbours in structure and some others; about 1.1% of the full set was active somewhere.
# Diaphorase inh: counter-screen for diaphorase-based assays: diaphorase inhibitors and chemical oxidizers; diaphorase resazurin-to-resorufin fluorescence, NADH, 16 min; bacterial (C. kluyveri) enzyme, not human; inhibition, % at 20 µM; 0.69% of 190,000 active; AID 1217;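 active = primary screen inhibition at 20 µM above a set limit, cut at about 50% in these data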;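 also: plate controls were DMSO with full reaction for no effect and wells lacking NADH for full effect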
#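 System: Diaphorase enzyme from Clostridium kluyveri | Amount: Enzyme working solution with 0.14 U/mL diaphorase | Benchmarks: No-NADH positive control and DMSO neutral control | Signal: Fluorescence of resorufin formed from resazurin, Ex 544/Em 590 nm | Schedule: 16-min room-temperature incubation before reading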
# Diaph act CS: activates diaphorase or chemically reduces, flagging diaphorase assay artifacts. activation factor at 20 µM. Diaphorase/resazurin coupled assay, resorufin fluorescence, 16 min; active compounds read high; 1 = vehicle wells, 0 = NADH-free wells. 0.005% of 190,000 active;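 active = diaphorase activity raised at least twofold by the compound at 20 µM; inactive = activation factor below 2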
#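 Assay system: bacterial diaphorase enzyme (C. kluyveri) / Input: enzyme 0.07 U/mL final / Medium: 50 mM HEPES pH 7.4 with 4.542 mM MgCl2, 0.005% Tween 20 / Doses: single compound dose of 20 µM, 1% DMSO final / Incubation: 16 min enzyme reaction, ambient temperature / Signal: fluorescence, excitation 544 nm and emission 590 nm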
# G6PDH CS: counter-screen for G6PDH assay hits: L. mesenteroides G6PDH inhibition; Purified L. mesenteroides G6PDH, diaphorase/resazurin coupled fluorescence, 45 min; inhibition, % at 5 µM; 0.12% of 200,000 active; AID 1020; in the data active = inhibition above about 50%
# PMI act hi M6P: PMI (human) activation, high substrate | AID 1216 | coupled PMI enzyme assay, resazurin fluorescence, 20 min; active compounds read high; 1 = untreated enzyme, 0 = substrate-free blank | activation factor at 20 µM | P34949 | 0.34% of 190,000 active;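 active = activation factor of 2 or more at 20 µM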
# Target sequence (P34949 whole entry, looked up): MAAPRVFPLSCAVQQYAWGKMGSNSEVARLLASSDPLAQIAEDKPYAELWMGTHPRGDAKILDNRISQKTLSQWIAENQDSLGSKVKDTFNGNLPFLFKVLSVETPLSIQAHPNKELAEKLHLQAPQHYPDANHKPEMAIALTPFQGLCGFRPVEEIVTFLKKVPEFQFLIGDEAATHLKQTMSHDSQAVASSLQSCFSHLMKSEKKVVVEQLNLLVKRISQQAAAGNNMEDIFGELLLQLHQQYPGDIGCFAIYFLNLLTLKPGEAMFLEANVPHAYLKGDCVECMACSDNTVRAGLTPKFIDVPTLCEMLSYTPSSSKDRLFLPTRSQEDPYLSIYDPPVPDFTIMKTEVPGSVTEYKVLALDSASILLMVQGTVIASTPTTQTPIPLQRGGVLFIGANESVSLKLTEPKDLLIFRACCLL
#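 assay system = human phosphomannose isomerase with PGI, G6PDH, diaphorase coupling enzymes | quantity = 15 ng/mL PMI | incubation = enzyme reaction with compound 20 min at room temperature | medium = HEPES pH 7.4 buffer with MgCl2 and Tween-20 | compound dosing = one concentration, 20 µM, in 1% DMSO | measured by = Diaphorase-driven resazurin-to-resorufin fluorescence, excitation 544, emission 590 nm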
# PMI activator: increases human mannose-6-phosphate isomerase activity; P34949; purified human PMI, coupled resazurin fluorescence, 20 min; active compounds read high; 1 = vehicle control, 0 substrate-free wells; activation factor at 20 µM; 0.005% of 190,000 active; AID 1214;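 active = activation factor of 2 or more at 20 µM, relative to plate controls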
# * marks the source's active call; other numbers are inactive results; . = not tested or not shown.
SMILES,Diaphorase inh,Diaph act CS,G6PDH CS,PMI act hi M6P,PMI activator
Cc1cc(-c2n[nH]c(=S)n2/N=C/C(Cl)=C/c2ccccc2)n[nH]1,51*,0.5,13,0.8,0.7
COc1cc(CN(C)Cc2ccccc2)cc(OC)c1O,25,0.8,51*,0.6,0.7
C[C@@H]1O[C@@H](OC[C@H]2O[C@@H](Oc3c(-c4ccc(O)c(O)c4)oc4cc(O)cc(O)c4c3=O)[C@H](O)[C@@H](O)[C@@H]2O)[C@H](O)[C@H](O)[C@H]1O,71*,0.3,37,0.8,0.5
CCc1ccc(/C(C)=N\Nc2ccc([N+](=O)[O-])cc2)cc1,24,0.8,4,0.8,0.8
CSc1ncc(S(=O)(=O)c2ccccc2)c(=O)[nH]1,-13,1.1,4,1.3,1.5
O=C(O)CCCNc1c(C(=O)Nc2ccc(Cl)cc2)cc([N+](=O)[O-])cc1[N+](=O)[O-],18,0.8,0,0.7,1
COc1cc([N+](=O)[O-])cc(/C=N/NC(=O)c2ccc(C)nc2)c1O,43,0.6,8,1,0.7
Cc1cccc(-n2c(=S)[nH]c3sc4c(c3c2=O)CCc2ccccc2-4)c1,70*,0.3,0,0.2,0.2
CCN=c1scc(C)n1/N=C/c1cc(Br)c(O)c(Br)c1,25,0.8,-5,1.1,1.2
O=C(CN1CCN(Cc2ccccc2)CC1)c1ccc(Br)cc1,6,0.9,1,2.4*,1.5
O=C(Nc1nccs1)C1CCCN1S(=O)(=O)c1ccc(F)cc1 (stereo unspecified),14,0.9,14,0.8,0.8
CCO[C@@H]1OC(C(=O)Nc2ccccc2)=C[C@H](c2ccc(Br)cc2)[C@H]1CCCO,56*,0.4,12,0.8,0.7
Cc1ccccc1C(=O)Nc1ccc2c(C#N)c3nc4ccccc4nc3n2c1,72*,0.3,33,0.9,1.1
Cc1ccc(NC(=O)CN2C(=O)S/C(=C\c3ccc(-c4cccc(C(=O)O)c4C)o3)C2=O)cc1,28,0.7,4,1.1,1
O=C1c2cccc3c(Nc4ccccc4Cl)c([N+](=O)[O-])cc(c23)C(=O)N1CCO,56*,0.4,16,0.9,0.8
Cc1ccccc1-n1c(SCC(=O)c2cc(C)n(C)c2C)nnc1-c1ccncc1,33,0.7,-1,0.8,0.9
CCN(CC)S(=O)(=O)c1ccc(C(=O)NCC(c2ccc(OC)cc2)N2CCOCC2)cc1 (stereo unspecified),-9,1.1,4,1.1,1.1
Cc1cc(C)c(C(=O)CN2C(=O)NC3(CCCCCC3)C2=O)cc1C,2,1,0,1,1
c1ccc(-c2cn3nc(-c4ccccc4)cnc3n2)cc1,7,0.9,-9,2.6*,1.8
NC(=O)Cn1c(=O)n(CCC(=O)NCCSCc2ccccc2)c(=O)c2ccccc21,6,0.9,0,1,1
CC(=O)n1cc([C@@H]2C=C(C(=O)Nc3ccccc3)O[C@H](OCc3ccc(CO)cc3)C2)c2ccccc21,51*,0.5,5,0.8,0.7
CCOC(=O)c1c(C)oc2c1c(C=NCc1ccccn1)c(O)c1ccccc12,64*,0.4,-52,0.7,0.4
Clc1cccc(/C(Cc2nc3ccccc3[nH]2)=N\Nc2ccccc2)c1,5,1,-18,2.5*,1.7
O=C(CC1Nc2cccc3cccc(c23)NC1=O)Nc1ccccc1 (stereo unspecified),36,0.6,3,0.6,0.8
O=c1cccccc1NCc1ccccc1,33,0.7,13,0.9,0.8
SMILES,Diaphorase inh,Diaph act CS,G6PDH CS,PMI act hi M6P,PMI activator
Cc1nn(-c2cccc(C(F)(F)F)c2)c(Cl)c1/C=N/Nc1cccc(C(=O)O)c1,30,0.7,2,2.5*,1.6
COC(=O)c1ccc(COc2cc([N+](=O)[O-])cc3cccnc23)o1,.,.,24,.,.
CCn1c(=O)c(-[n+]2ccccc2)c(O)c2ccccc21,53*,0.5,-14,0.6,0.5
Cc1cc(NC(=O)c2ccccc2F)nc2c1c(=O)oc1ccccc12,1,1,11,1.1,1.1
C/C(CC(=O)Nc1ccc(Cl)c(C(F)(F)F)c1)=N\NC(=O)c1cc2ccccc2cc1O,21,0.8,-26,1.1,0.9
C=CCn1c(SCC(=O)N2N=C(c3ccco3)CC2c2ccco2)nnc1-c1ccncc1 (stereo unspecified),74*,0.3,6,0.5,0.4
